Reference: ChEMBL document CHEMBL1152431, “p-Guanidinoethyl calixarene and parent phenol derivatives exhibiting antibacterial activities. Synthesis and biological evaluation” (Bioorg Med Chem, 2009)
Active and inactive are the calls of the source. The calls are words filed in the database; no cut-off is given here.

Tests used:
[1] = Selectivity index, ratio of IC50 for human MRC5 cells after 24 hrs to MIC for Staphylococcus aureus ATCC 29213; format: functional
Procedure, shortened: (§1)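 SI computed as the MRC-5 IC50 after 24 h of drug exposure divided by the broth microdilution MIC for the named reference strain.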

[2] = Selectivity index, ratio of IC50 for human MRC5 cells after 24 hrs to MIC for Enterococcus faecalis ATCC 29212; format: functional; procedure, shortened: as §1
Escherichia coli [3] = test: Antibacterial activity against Escherichia coli ATCC 25922 after 18 to 24 hrs by broth microdilution method; format: functional
Procedure, shortened: (§2)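 CLSI broth microdilution in Mueller-Hinton broth, with a final inoculum of 1 × 10^5 CFU/mL in U-bottom microplates. Isolate purity was checked at each test by colony morphology and Gram stain. Drug dilutions were added and plates incubated 18–24 h at 35 °C. Growth was read as absorbance at 540 nm to give the MIC.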

Pseudomonas aeruginosa [4] = test: Antibacterial activity against Pseudomonas aeruginosa ATCC 27853 after 18 to 24 hrs by broth microdilution method; format: functional; procedure, shortened: as §2
Staphylococcus aureus [5] = test: Antibacterial activity against Staphylococcus aureus ATCC 25923 after 18 to 24 hrs by broth microdilution method; format: functional; procedure, shortened: as §2
Staphylococcus aureus [6] = test: Antibacterial activity against Staphylococcus aureus ATCC 29213 after 18 to 24 hrs by broth microdilution method; format: functional; procedure, shortened: as §2
Enterococcus faecalis [7] = test: Antibacterial activity against Enterococcus faecalis ATCC 29212 after 18 to 24 hrs by broth microdilution method; format: functional; procedure, shortened: as §2
MRC5 [8] = test: Cytotoxicity against human MRC5 cells after 24 hrs; format: cell-based; conditions: MRC5, 24 h
Procedure, shortened: (§3)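 MRC-5 human embryonic lung fibroblasts were grown in MEM with 10% heat-inactivated FBS and no antibiotics at 37 °C, 5% CO2, and seeded at 10^4 cells/well. After 48 h, drugs were applied at 256 to 1 µg/mL for 24, 48 or 168 h. Viability was read by MTT, or by LDH release for some compounds, as percent of untreated control. IC50 was given as a range; 8 wells per dose, 3 independent experiments.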

MRC5 [9] = test: Cytotoxicity against human MRC5 cells after 48 hrs; format: cell-based; conditions: MRC5, 48 h; procedure, shortened: as §3
MRC5 [10] = test: Cytotoxicity against human MRC5 cells after 168 hrs; format: cell-based; conditions: MRC5, 168 h; procedure, shortened: as §3
[11] = Selectivity index, ratio of IC50 for human MRC5 cells after 24 hrs to MIC for Escherichia coli ATCC 25922; format: functional; procedure, shortened: as §1
[12] = Selectivity index, ratio of IC50 for human MRC5 cells after 24 hrs to MIC for Pseudomonas aeruginosa ATCC 27853; format: functional; procedure, shortened: as §1
[13] = Selectivity index, ratio of IC50 for human MRC5 cells after 24 hrs to MIC for Staphylococcus aureus ATCC 25923; format: functional; procedure, shortened: as §1
Escherichia coli [14] = test: Antibacterial activity against Escherichia coli ATCC 25922 upto 256 ug/mL after 18 to 24 hrs by broth microdilution method; format: functional, organism-based; procedure, shortened: as §2
Pseudomonas aeruginosa [15] = test: Antibacterial activity against Pseudomonas aeruginosa ATCC 27853 upto 256 ug/mL after 18 to 24 hrs by broth microdilution method; format: functional, organism-based; procedure, shortened: as §2
Staphylococcus aureus [16] = test: Antibacterial activity against Staphylococcus aureus ATCC 25923 upto 256 ug/mL after 18 to 24 hrs by broth microdilution method; format: functional, organism-based; procedure, shortened: as §2
Staphylococcus aureus [17] = test: Antibacterial activity against Staphylococcus aureus ATCC 29213 upto 256 ug/mL after 18 to 24 hrs by broth microdilution method; format: functional, organism-based; procedure, shortened: as §2
Enterococcus faecalis [18] = test: Antibacterial activity against Enterococcus faecalis ATCC 29212 upto 256 ug/mL after 18 to 24 hrs by broth microdilution method; format: functional, organism-based; procedure, shortened: as §2

Row | Compound | Selectivity Index [1] | Selectivity Index [2] | MIC (Escherichia coli [3]) [µg/mL] | MIC (Pseudomonas aeruginosa [4]) [µg/mL] | MIC (Staphylococcus aureus [5]) [µg/mL] | MIC (Staphylococcus aureus [6]) [µg/mL] | MIC (Enterococcus faecalis [7]) [µg/mL] | IC50 (MRC5 [8]) [µg/mL] | IC50 (MRC5 [9]) [µg/mL] | IC50 (MRC5 [10]) [µg/mL] | Selectivity Index [11] | Selectivity Index [12] | Selectivity Index [13] | Activity (Escherichia coli [14]) | Activity (Pseudomonas aeruginosa [15]) | Activity (Staphylococcus aureus [16]) | Activity (Staphylococcus aureus [17]) | Activity (Enterococcus faecalis [18])
1 | N=C(N)NCCCCCCCCCCNC(=N)N.O=C(O)C(F)(F)F [SYNTHALIN A] | 8 | 0.5 | 64 | 128 | 64 | 16 | 256 | 128 | 8 | < 1 | 2 | 1 | 2 | – | – | – | – | –
2 | Cc1csc(-c2nc(COc3c4cc(CCNC(=N)N)cc3Cc3cc(CCNC(=N)N)cc(c3O)Cc3cc(CCNC(=N)N)cc(c3OCc3csc(-c5nc(C)cs5)n3)Cc3cc(CCNC(=N)N)cc(c3O)C4)cs2)n1.O=C(O)C(F)(F)F | 1 | 2 | 16 | 16 | 8 | 16 | 8 | 16 | 16 | 16 | 1 | 1 | 2 | – | – | – | – | –
3 | N=C(N)NCCc1cc2c(O)c(c1)Cc1cc(CCNC(=N)N)cc(c1O)Cc1cc(CCNC(=N)N)cc(c1O)Cc1cc(CCNC(=N)N)cc(c1O)C2.O=C(O)C(F)(F)F | >32 | >8 | 4 | 32 | 8 | 8 | 32 | > 256 | > 256 | 128 | >64 | >8 | >32 | – | – | – | – | –
4 | O=C([O-])C(F)(F)F.[Na+] | – | – | – | – | – | – | – | – | – | – | – | – | – | inactive | inactive | inactive | inactive | inactive
5 | Cc1cccc(-c2cccc(COc3ccc(CCNC(=N)N)cc3)n2)n1.O=C(O)C(F)(F)F | 4 | 0.5 | 128 | 128 | 16 | 8 | 64 | 32 | 16 | 2 | 0.25 | 0.25 | 2 | – | – | – | – | –
6 | N=C(N)NCCc1ccc(O)cc1.O=C(O)C(F)(F)F | >0.5 | – | 512 | > 512 | 512 | 512 | > 512 | > 256 | > 256 | 32 | >0.5 | – | >0.5 | – | – | – | – | –
7 | Cc1ccc(-c2ccc(COc3c4cc(CCNC(=N)N)cc3Cc3cc(CCNC(=N)N)cc(c3O)Cc3cc(CCNC(=N)N)cc(c3OCc3ccc(-c5ccc(C)cn5)nc3)Cc3cc(CCNC(=N)N)cc(c3O)C4)cn2)nc1.O=C(O)C(F)(F)F | >16 | >16 | 32 | 32 | 8 | 8 | 8 | > 128 | > 128 | – | >4 | >4 | >16 | – | – | – | – | –
8 | Cc1csc(-c2nc(COc3ccc(CCNC(=N)N)cc3)cs2)n1.O=C(O)C(F)(F)F | 8 | 1 | 64 | 128 | 16 | 8 | 64 | 64 | 32 | 8 | 1 | 0.5 | 4 | – | – | – | – | –
9 | Cc1cccc(-c2cccc(COc3c4cc(CCNC(=N)N)cc3Cc3cc(CCNC(=N)N)cc(c3O)Cc3cc(CCNC(=N)N)cc(c3OCc3cccc(-c5cccc(C)n5)n3)Cc3cc(CCNC(=N)N)cc(c3O)C4)n2)n1.O=C(O)C(F)(F)F | 1 | 1 | 16 | 16 | 16 | 16 | 16 | 16 | 16 | 16 | 1 | 1 | 1 | – | – | – | – | –
10 | N=C(N)c1ccc(OCCCCCCOc2ccc(C(=N)N)cc2)cc1.O=C(O)C(F)(F)F | 32 | 16 | 8 | 32 | 4 | < 1 | 2 | 32 | 16 | 4 | 4 | 1 | 8 | – | – | – | – | –
11 | Cc1ccc(-c2ccc(COc3ccc(CCNC(=N)N)cc3)cn2)nc1.O=C(O)C(F)(F)F | >32 | >2 | 8 | 128 | 8 | 4 | 64 | > 128 | > 128 | – | >16 | >1 | >16 | – | – | – | – | –
